# Test results reported in the M2OR odorant receptor database.
# What was measured:
# Conditions in all cases: stereoisomer not certain
# OR2M5 G255A = test system: OR2M5 G255A
# Procedure, shortened: (§1)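 Each entry records the cell line, G-protein, co-transfected protein and tags used. Methods varied with the source, often transient luciferase assays in mammalian cell lines. A receptor–molecule pair is called responsive (active) if the original authors judged its signal statistically different from baseline and non-responsive (inactive) otherwise.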
# OR2M5 L273M = test system: OR2M5 L273M
# Procedure, shortened: as §1
# OR2M5 M154T = test system: OR2M5 M154T
# Procedure, shortened: as §1
# OR2M5 S119A = test system: OR2M5 S119A
# Procedure, shortened: as §1
# [1] = test system: OR2M5 V105T A156G A160V G255A
# Procedure, shortened: as §1
# [2] = test system: OR2M5 V105T A156G G255A L273M
# Procedure, shortened: as §1
# OR2M5 V105T A156G G255A = test system: OR2M5 V105T A156G G255A
# Procedure, shortened: as §1
# [3] = test system: OR2M5 V105T A156G V198I G255A
# Procedure, shortened: as §1
# OR2M5 V105T A156G = test system: OR2M5 V105T A156G
# Procedure, shortened: as §1
# OR2M5 V105T G255H = test system: OR2M5 V105T G255H
# Procedure, shortened: as §1
# OR2M5 V105T M154T G255A = test system: OR2M5 V105T M154T G255A
# Procedure, shortened: as §1
# [4] = test system: OR2M5 V105T S119A A156G G255A
# Procedure, shortened: as §1
# OR2M5 V105T = test system: OR2M5 V105T
# Procedure, shortened: as §1
# OR2M5 V198I = test system: OR2M5 V198I
# Procedure, shortened: as §1
# OR2S2 (Homo sapiens) = biological target: T1, OR2S2 (Homo sapiens) (UniProt Q9NQN1)
# T1 sequence (whole entry): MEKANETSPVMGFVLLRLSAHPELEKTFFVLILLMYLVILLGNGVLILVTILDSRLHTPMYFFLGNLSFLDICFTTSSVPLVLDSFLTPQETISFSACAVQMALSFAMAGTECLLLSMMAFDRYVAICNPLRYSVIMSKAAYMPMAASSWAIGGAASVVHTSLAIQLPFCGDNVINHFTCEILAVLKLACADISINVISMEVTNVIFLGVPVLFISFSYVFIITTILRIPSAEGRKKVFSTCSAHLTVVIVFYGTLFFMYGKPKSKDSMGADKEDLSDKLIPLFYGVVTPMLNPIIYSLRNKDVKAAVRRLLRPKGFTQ
# Procedure, shortened: as §1
# OR2T1 (Homo sapiens) = biological target: T2, OR2T1 (Homo sapiens) (UniProt O43869)
# T2 sequence (whole entry): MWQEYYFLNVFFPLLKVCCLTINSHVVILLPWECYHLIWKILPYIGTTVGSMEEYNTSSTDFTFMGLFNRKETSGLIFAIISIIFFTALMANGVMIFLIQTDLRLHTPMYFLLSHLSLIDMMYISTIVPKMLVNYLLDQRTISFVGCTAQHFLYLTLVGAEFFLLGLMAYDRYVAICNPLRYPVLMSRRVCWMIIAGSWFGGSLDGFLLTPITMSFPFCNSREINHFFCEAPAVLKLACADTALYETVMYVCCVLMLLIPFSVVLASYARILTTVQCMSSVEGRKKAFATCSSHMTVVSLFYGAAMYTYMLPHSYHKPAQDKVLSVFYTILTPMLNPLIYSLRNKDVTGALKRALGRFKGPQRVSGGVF
# Procedure, shortened: as §1
# OR2T10 (Homo sapiens) = biological target: T3, OR2T10 (Homo sapiens) (UniProt Q8NGZ9)
# T3 sequence (whole entry): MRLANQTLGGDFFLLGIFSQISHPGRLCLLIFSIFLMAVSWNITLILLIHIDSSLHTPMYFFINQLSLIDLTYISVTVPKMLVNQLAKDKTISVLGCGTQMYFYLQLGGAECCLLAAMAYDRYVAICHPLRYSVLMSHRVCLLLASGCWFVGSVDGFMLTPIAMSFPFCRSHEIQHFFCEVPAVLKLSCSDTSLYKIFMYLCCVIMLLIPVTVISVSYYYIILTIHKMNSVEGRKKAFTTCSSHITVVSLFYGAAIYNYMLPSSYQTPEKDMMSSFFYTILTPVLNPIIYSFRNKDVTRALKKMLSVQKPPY
# Procedure, shortened: as §1
# OR2M7 (Homo sapiens) = biological target: T4, OR2M7 (Homo sapiens) (UniProt Q8NG81)
# T4 sequence (whole entry): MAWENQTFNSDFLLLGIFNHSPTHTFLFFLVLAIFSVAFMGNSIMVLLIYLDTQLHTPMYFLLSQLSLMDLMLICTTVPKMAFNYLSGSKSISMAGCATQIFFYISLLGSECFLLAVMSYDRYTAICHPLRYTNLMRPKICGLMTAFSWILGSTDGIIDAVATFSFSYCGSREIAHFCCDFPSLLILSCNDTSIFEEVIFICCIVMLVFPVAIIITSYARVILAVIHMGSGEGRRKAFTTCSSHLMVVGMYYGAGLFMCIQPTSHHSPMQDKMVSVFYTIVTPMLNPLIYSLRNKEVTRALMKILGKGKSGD
# Procedure, shortened: as §1
# OR2M7 [5] = test system: OR2M7
# Procedure, shortened: as §1
# Target sequence in this assay (as listed by the source): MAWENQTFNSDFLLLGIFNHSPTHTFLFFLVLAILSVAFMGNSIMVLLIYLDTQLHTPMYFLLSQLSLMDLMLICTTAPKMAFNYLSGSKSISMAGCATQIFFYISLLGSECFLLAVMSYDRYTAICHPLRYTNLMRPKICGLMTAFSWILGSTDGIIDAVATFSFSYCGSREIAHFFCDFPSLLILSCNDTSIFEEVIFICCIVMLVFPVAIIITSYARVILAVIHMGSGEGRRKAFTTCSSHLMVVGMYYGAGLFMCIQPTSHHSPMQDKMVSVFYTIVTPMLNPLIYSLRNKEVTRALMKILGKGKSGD
# OR2M7 [6] = test system: OR2M7; remark: listed apart in the source
# Procedure, shortened: as §1
# Target sequence in this assay (as listed by the source): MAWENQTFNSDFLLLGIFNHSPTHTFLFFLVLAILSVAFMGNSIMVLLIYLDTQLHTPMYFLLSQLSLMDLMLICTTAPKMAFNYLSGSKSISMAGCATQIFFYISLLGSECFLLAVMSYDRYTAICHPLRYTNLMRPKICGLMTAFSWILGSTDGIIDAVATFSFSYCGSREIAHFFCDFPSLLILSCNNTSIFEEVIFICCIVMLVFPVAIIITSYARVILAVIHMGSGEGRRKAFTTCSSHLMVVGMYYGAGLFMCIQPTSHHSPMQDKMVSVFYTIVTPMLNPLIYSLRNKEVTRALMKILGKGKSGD
# OR2M5 V105T, sequence (as listed by the source, stated change not applied): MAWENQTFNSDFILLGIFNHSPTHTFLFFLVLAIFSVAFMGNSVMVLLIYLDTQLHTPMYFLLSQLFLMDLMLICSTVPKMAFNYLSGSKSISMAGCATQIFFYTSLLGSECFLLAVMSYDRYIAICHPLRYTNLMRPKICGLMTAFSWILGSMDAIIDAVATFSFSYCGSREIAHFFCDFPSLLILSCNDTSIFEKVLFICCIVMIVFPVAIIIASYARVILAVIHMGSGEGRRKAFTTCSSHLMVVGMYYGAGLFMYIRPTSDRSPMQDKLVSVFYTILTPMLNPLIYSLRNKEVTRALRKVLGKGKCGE
# OR2M5 V198I, sequence (as listed by the source, stated change not applied): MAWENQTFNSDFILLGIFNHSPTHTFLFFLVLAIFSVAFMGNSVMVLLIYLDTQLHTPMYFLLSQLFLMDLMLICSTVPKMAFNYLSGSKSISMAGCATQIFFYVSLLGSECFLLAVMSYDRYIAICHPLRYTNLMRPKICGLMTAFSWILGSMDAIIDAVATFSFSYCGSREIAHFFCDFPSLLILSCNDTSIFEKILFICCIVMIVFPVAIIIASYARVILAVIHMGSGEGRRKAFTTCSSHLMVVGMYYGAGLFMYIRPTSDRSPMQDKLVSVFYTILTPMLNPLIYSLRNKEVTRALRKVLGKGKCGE
# OR2M5 L273M, sequence (as listed by the source, stated change not applied): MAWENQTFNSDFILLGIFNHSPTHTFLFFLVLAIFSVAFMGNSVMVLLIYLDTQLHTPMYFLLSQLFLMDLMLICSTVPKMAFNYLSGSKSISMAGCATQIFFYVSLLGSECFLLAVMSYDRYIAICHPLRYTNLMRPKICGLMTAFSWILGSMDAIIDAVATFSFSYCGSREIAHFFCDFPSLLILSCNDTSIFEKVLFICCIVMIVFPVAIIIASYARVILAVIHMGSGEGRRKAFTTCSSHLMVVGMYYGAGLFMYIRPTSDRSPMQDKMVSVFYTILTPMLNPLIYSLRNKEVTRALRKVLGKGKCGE
# OR2M5 M154T, sequence (as listed by the source, stated change not applied): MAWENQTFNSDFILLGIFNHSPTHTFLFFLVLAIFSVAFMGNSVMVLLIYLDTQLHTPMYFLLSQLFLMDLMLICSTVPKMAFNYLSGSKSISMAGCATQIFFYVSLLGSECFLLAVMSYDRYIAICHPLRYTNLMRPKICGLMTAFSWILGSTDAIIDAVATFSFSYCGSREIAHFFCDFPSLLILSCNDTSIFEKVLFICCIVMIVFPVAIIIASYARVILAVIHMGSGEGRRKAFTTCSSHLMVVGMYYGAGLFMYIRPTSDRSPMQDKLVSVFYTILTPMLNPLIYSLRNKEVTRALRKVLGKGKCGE
# OR2M5 S119A, sequence (as listed by the source, stated change not applied): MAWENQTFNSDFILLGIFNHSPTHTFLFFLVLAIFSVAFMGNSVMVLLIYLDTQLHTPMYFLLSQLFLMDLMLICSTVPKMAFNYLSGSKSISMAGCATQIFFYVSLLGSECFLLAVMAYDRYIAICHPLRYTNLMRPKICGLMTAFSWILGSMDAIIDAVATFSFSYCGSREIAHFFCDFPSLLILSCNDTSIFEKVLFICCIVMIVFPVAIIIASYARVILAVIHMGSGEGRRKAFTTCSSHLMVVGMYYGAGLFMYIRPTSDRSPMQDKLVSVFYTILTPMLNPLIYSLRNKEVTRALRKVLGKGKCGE
# OR2M5 G255A, sequence (as listed by the source, stated change not applied): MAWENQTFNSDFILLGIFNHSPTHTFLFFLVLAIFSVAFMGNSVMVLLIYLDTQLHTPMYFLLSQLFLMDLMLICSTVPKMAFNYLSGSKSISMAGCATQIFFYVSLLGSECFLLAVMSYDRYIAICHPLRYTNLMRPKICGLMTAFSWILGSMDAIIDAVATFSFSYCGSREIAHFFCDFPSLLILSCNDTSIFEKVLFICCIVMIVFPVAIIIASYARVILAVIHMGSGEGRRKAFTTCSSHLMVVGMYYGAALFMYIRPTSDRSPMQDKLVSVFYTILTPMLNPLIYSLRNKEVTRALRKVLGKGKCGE
smiles,measurement,setting,value
CCC(S)C(C)CO (stereo unspecified),odorant receptor agonist call,OR2M5 G255A,inactive
same,odorant receptor agonist call,OR2M5 L273M,inactive
same,odorant receptor agonist call,OR2M5 M154T,inactive
same,odorant receptor agonist call,OR2M5 S119A,inactive
same,odorant receptor agonist call,[1],inactive
same,odorant receptor agonist call,[2],inactive
same,odorant receptor agonist call,OR2M5 V105T A156G G255A,inactive
same,odorant receptor agonist call,[3],inactive
same,odorant receptor agonist call,OR2M5 V105T A156G,inactive
same,odorant receptor agonist call,OR2M5 V105T G255H,inactive
same,odorant receptor agonist call,OR2M5 V105T M154T G255A,inactive
same,odorant receptor agonist call,[4],inactive
same,odorant receptor agonist call,OR2M5 V105T,inactive
same,odorant receptor agonist call,OR2M5 V198I,inactive
same,odorant receptor agonist call,OR2S2 (Homo sapiens),inactive
same,odorant receptor agonist call,OR2T1 (Homo sapiens),inactive
same,odorant receptor agonist call,OR2T10 (Homo sapiens),inactive
O=C1CCOc2ccccc21,odorant receptor agonist call,OR2M7 (Homo sapiens),inactive
CCCCCCO,odorant receptor agonist call,OR2M7 (Homo sapiens),inactive
CCCCCCC(C)=O,odorant receptor agonist call,OR2M7 (Homo sapiens),inactive
O=C(c1ccccc1)c1ccccc1,odorant receptor agonist call,OR2M7 (Homo sapiens),inactive
CC1=NC(C)C(C)S1 (stereo unspecified),odorant receptor agonist call,OR2M7 (Homo sapiens),inactive
same,odorant receptor agonist call,OR2S2 (Homo sapiens),inactive
same,odorant receptor agonist call,OR2T1 (Homo sapiens),inactive
same,odorant receptor agonist call,OR2T10 (Homo sapiens),inactive
CCCCCCCCCC(=O)[O-].[H+],odorant receptor agonist call,OR2M7 (Homo sapiens),inactive
CCCCCC(=O)CC,odorant receptor agonist call,OR2M7 (Homo sapiens),inactive
CCCCOC(=O)C(C)OC(=O)CCC (stereo unspecified),odorant receptor agonist call,OR2M7 (Homo sapiens),inactive
CCCC(S)CCOC(C)=O (stereo unspecified),odorant receptor agonist call,OR2M7 (Homo sapiens),inactive
same,odorant receptor agonist call,OR2S2 (Homo sapiens),inactive
same,odorant receptor agonist call,OR2T1 (Homo sapiens),inactive
same,odorant receptor agonist call,OR2T10 (Homo sapiens),inactive
CC1=C(O)C(=O)C(C)O1 (stereo unspecified),odorant receptor agonist call,OR2M7 (Homo sapiens),inactive
same,odorant receptor agonist call,OR2S2 (Homo sapiens),inactive
same,odorant receptor agonist call,OR2T1 (Homo sapiens),inactive
same,odorant receptor agonist call,OR2T10 (Homo sapiens),inactive
CCOC(=O)C(C)C,odorant receptor agonist call,OR2M7 (Homo sapiens),inactive
CCC1OC(=O)C(O)=C1C (stereo unspecified),odorant receptor agonist call,OR2M7 (Homo sapiens),inactive
same,odorant receptor agonist call,OR2S2 (Homo sapiens),inactive
same,odorant receptor agonist call,OR2T1 (Homo sapiens),inactive
same,odorant receptor agonist call,OR2T10 (Homo sapiens),inactive
CCCCCCC=CCCC=O,odorant receptor agonist call,OR2M7 (Homo sapiens),inactive
same,odorant receptor agonist call,OR2S2 (Homo sapiens),inactive
same,odorant receptor agonist call,OR2T1 (Homo sapiens),inactive
same,odorant receptor agonist call,OR2T10 (Homo sapiens),inactive
CC1CCCCCCCCCCCCC(=O)C1 (stereo unspecified),odorant receptor agonist call,OR2M7 (Homo sapiens),inactive
same,odorant receptor agonist call,OR2S2 (Homo sapiens),inactive
same,odorant receptor agonist call,OR2T1 (Homo sapiens),inactive
same,odorant receptor agonist call,OR2T10 (Homo sapiens),inactive
CC(C)=CCCC(C)=CCO,odorant receptor agonist call,OR2M7 (Homo sapiens),active
same,odorant receptor agonist call,OR2M7 [5],active
same,odorant receptor agonist call,OR2M7 [6],inactive
same,odorant receptor agonist call,OR2T10 (Homo sapiens),inactive
CCCCCCCCCO,odorant receptor agonist call,OR2M7 (Homo sapiens),inactive
CCCCCC(=O)C(C)C(C)=O (stereo unspecified),odorant receptor agonist call,OR2M7 (Homo sapiens),inactive
same,odorant receptor agonist call,OR2S2 (Homo sapiens),inactive
same,odorant receptor agonist call,OR2T1 (Homo sapiens),inactive
same,odorant receptor agonist call,OR2T10 (Homo sapiens),inactive
CCCCCCCCC(=O)O,odorant receptor agonist call,OR2M7 (Homo sapiens),inactive
CC(C)=CCCC(C)CCO (stereo unspecified),odorant receptor agonist call,OR2M7 (Homo sapiens),active
CCCCCCCC(=O)[O-].[H+],odorant receptor agonist call,OR2M7 (Homo sapiens),inactive
CCC(C(=O)O)c1ccccc1 (stereo unspecified),odorant receptor agonist call,OR2M7 (Homo sapiens),inactive
Cc1cnc(C)c(C)n1,odorant receptor agonist call,OR2M7 (Homo sapiens),inactive
same,odorant receptor agonist call,OR2S2 (Homo sapiens),inactive
same,odorant receptor agonist call,OR2T1 (Homo sapiens),inactive
same,odorant receptor agonist call,OR2T10 (Homo sapiens),inactive
CCCCC(S)C(C)CO (stereo unspecified),odorant receptor agonist call,OR2M7 (Homo sapiens),inactive
same,odorant receptor agonist call,OR2S2 (Homo sapiens),inactive
same,odorant receptor agonist call,OR2T1 (Homo sapiens),inactive
same,odorant receptor agonist call,OR2T10 (Homo sapiens),inactive
CCCCCCCCS,odorant receptor agonist call,OR2M7 (Homo sapiens),inactive
CCCC(=O)C(C)=O,odorant receptor agonist call,OR2M7 (Homo sapiens),inactive
CC(=O)c1c(C)c([N+](=O)[O-])c(C(C)(C)C)c([N+](=O)[O-])c1C,odorant receptor agonist call,OR2M7 (Homo sapiens),inactive
same,odorant receptor agonist call,OR2S2 (Homo sapiens),inactive
same,odorant receptor agonist call,OR2T1 (Homo sapiens),inactive
same,odorant receptor agonist call,OR2T10 (Homo sapiens),inactive
CCC1OC(C)=C(O)C1=O (stereo unspecified),odorant receptor agonist call,OR2M7 (Homo sapiens),inactive
same,odorant receptor agonist call,OR2S2 (Homo sapiens),inactive
same,odorant receptor agonist call,OR2T1 (Homo sapiens),inactive
same,odorant receptor agonist call,OR2T10 (Homo sapiens),inactive
CCCCCOC(=O)CCCCC,odorant receptor agonist call,OR2M7 (Homo sapiens),inactive
